Measured values taken from ChEMBL document CHEMBL4402547, “Synthesis and Pharmacological Characterization of Conformationally Restricted Retigabine Analogues as Novel Neuronal Kv7 Channel Activators” (J Med Chem, 2020).
pEC50: −log10 of the molar value. Calls of active or inactive are those of the source. The rule behind the calls is not given here.

Tests used:
[1] = target: Voltage-gated potassium channel, KQT; KCNQ2(Kv7.2)/KCNQ3(Kv7.3) (Homo sapiens, UniProt O43525+O43526); assay: Activation of human Kv7.2/Kv7.3 expressed in CHO cells assessed as increase in channel current amplitude by whole cell patch clamp electrophysiology assay; type: cell-based
Method in brief: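 Human Kv7.2 plus Kv7.3 cDNAs co-transfected into CHO cells; whole-cell patch clamp at 20–22°C, extracellular solution pH 7.4. Drug applied at 0.01–10 μM to test concentration-dependent current increase.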

[2] = target: T1, Potassium voltage-gated channel subfamily KQT member 2 (Homo sapiens, UniProt O43526); assay: Activation of human Kv7.2 expressed in CHO cells assessed as increase in channel current amplitude by whole cell patch clamp electrophysiology assay; type: cell-based
[3] = target: T1, Potassium voltage-gated channel subfamily KQT member 2; assay: Activation of human Kv7.2 expressed in CHO cells assessed as current amplitude at 10 uM measured after 10 secs upon drug wash-out at holding potential of -40 mV by whole cell patch clamp electrophysiology assay; type: cell-based
Method in brief: (§1)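 Human Kv7.2 transiently expressed in CHO cells, whole-cell patch clamp at 20–22°C, pH 7.4 HEPES-buffered extracellular solution under constant perfusion. Cells held at -80 mV; 3-s ramps -80 to +20 mV with and without compound; current at -40 mV taken as drug/control amplitude ratio, followed over time during application and wash-out; mean ± SEM of ≥3 cells from ≥2 transfections.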

[4] = Photostability of compound in pH 7.4 buffer assessed as compound degradation at 100 ug/ml incubated for 6 hrs under UV-irradiation at wavelength of 365 and 264 nm by HPLC analysis
Method in brief: (§2)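 Compound from DMSO stock diluted in pH 7.4 buffer to final 1 mM, 10 μM or 1 μM in 1 cm quartz cells, held at 37°C under UV lamp (365 and 264 nm) or artificial daylight D65 lamp; dark controls in foil at 37°C. Aliquots taken at set intervals; loss of parent by HPLC (C18, TFA water/acetonitrile gradient, 254 nm).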

[5] = target: T1, Potassium voltage-gated channel subfamily KQT member 2; assay: Activation of human Kv7.2 expressed in CHO cells assessed as maximal steady-state increase in current amplitude at 10 uM measured within 10 secs at holding potential of -40 mV by whole cell patch clamp electrophysiology assay; type: cell-based; method in brief: as §1
[6] = Photostability of compound in pH 7.4 buffer assessed as metabolite with phenazinium-dimer formation incubated for 6 hrs under visible light irradiation by HPLC/MS/MS analysis
[7] = Photostability of compound in pH 7.4 buffer assessed as formation of 4-fluorobenzaldehyde incubated for 6 hrs under visible light irradiation by GCMS analysis
[8] = Photostability of compound in pH 7.4 buffer assessed as formation of ethyl (2,4-bis((4-fluorobenzyl)amino)phenyl)carbamate by measuring retention time of metabolite incubated for 6 hrs under visible light irradiation by HPLC/MS analysis
[9] = target: T1, Potassium voltage-gated channel subfamily KQT member 2; assay: Activation of human Kv7.2 expressed in CHO cells assessed as increase in current amplitude with fast ON kinetics measured at holding potential of -40 mV by whole cell patch clamp electrophysiology assay; type: cell-based; method in brief: as §1
[10] = Photostability of compound in pH 7.4 buffer assessed as compound degradation at 100 ug/ml incubated for 6 hrs under artificial daylight D65 lamp-irradiation by HPLC analysis relative to control; method in brief: as §2
[11] = target: T1, Potassium voltage-gated channel subfamily KQT member 2; assay: Activation of human Kv7.2 expressed in CHO cells assessed as leftward shift in half-activation voltage at 0.03 uM in constant voltage pulse by whole cell patch clamp electrophysiology assay; type: cell-based
Method in brief: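 CHO cells transiently expressing human Kv7.2, whole-cell patch clamp at 20–22°C, pH 7.4 bath. Currents activated by constant voltage pulses before and after 0.03 μM drug. Normalized conductance/voltage curves fitted to a double Boltzmann function to obtain half-activation voltage (V1/2).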

T1 sequence (O43526 whole entry): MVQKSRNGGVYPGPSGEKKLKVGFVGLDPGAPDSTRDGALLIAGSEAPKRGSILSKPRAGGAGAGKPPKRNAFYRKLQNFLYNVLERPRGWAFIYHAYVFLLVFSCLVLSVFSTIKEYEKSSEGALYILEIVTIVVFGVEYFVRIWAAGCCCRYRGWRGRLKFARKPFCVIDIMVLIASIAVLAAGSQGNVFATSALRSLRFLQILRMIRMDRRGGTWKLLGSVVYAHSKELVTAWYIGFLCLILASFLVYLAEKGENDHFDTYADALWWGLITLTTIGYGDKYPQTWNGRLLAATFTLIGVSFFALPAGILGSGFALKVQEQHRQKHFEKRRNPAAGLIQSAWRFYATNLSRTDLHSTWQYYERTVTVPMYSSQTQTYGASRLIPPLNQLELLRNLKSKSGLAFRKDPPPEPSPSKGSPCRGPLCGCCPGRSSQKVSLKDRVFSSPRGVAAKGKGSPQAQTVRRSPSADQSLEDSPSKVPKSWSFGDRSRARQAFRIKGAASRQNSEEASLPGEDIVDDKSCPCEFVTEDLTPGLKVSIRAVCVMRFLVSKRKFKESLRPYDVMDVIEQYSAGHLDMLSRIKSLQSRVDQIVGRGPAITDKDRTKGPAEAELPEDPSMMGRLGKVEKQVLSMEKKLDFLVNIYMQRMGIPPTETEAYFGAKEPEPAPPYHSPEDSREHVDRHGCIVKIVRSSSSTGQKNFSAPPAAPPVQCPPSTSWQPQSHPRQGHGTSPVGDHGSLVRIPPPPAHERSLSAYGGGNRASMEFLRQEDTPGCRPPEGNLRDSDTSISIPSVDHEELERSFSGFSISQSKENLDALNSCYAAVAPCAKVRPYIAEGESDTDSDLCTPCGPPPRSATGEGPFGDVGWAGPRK
Sequence of Voltage-gated potassium channel, KQT; KCNQ2(Kv7.2)/KCNQ3(Kv7.3) (O43526 whole entry): as above
Sequence of Voltage-gated potassium channel, KQT; KCNQ2(Kv7.2)/KCNQ3(Kv7.3) (O43525 whole entry): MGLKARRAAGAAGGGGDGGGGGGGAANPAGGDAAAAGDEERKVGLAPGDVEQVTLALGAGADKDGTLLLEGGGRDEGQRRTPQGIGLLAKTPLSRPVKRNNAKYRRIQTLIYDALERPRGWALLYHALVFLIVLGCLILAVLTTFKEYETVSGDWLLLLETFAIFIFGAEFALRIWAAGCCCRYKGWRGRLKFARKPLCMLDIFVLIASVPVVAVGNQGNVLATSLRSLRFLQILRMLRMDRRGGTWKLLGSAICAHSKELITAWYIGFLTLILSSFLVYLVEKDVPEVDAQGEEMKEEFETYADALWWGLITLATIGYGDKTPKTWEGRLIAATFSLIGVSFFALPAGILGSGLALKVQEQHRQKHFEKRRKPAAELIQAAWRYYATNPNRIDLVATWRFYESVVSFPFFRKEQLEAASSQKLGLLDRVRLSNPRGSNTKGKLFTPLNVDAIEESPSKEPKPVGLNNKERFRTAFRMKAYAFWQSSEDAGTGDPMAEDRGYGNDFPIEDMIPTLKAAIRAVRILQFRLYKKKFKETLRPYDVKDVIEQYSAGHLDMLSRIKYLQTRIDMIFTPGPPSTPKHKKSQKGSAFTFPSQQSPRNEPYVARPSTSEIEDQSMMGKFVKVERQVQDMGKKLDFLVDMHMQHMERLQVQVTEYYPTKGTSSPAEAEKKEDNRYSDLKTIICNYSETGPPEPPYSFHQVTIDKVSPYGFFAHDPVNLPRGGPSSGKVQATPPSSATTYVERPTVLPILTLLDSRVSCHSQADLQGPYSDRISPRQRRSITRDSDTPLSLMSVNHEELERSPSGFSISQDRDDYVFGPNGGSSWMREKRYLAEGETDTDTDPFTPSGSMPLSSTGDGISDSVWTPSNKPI

CC(C)(C)CC(=O)Nc1ccc2c(ccn2Cc2ccc(C(F)(F)F)cc2)c1
pEC50 [1]: 6.47
pEC50 [2]: 6.20

CCOC(=O)Nc1ccc(NCc2ccc(F)cc2)cc1N [EZOGABINE]
Activity [3]: inactive
Drug degradation [4]: 5%
Activity [5]: Active
Drug metabolism [6]: Metabolite detected
Drug metabolism [7]: Metabolite detected
Retention time [8]: 14.4 min
Activity [9]: Dose-dependent effect
Drug degradation [10]: 47.3%

CCCCCCC(=O)Nc1ccc2c(ccn2Cc2ccc(C(F)(F)F)cc2)c1
V1/2 [11]: 18 mV
